Assay [1] has as its target T1, Prostaglandin G/H synthase 2 (Homo sapiens, UniProt P35354).
T1 sequence (P35354 whole entry): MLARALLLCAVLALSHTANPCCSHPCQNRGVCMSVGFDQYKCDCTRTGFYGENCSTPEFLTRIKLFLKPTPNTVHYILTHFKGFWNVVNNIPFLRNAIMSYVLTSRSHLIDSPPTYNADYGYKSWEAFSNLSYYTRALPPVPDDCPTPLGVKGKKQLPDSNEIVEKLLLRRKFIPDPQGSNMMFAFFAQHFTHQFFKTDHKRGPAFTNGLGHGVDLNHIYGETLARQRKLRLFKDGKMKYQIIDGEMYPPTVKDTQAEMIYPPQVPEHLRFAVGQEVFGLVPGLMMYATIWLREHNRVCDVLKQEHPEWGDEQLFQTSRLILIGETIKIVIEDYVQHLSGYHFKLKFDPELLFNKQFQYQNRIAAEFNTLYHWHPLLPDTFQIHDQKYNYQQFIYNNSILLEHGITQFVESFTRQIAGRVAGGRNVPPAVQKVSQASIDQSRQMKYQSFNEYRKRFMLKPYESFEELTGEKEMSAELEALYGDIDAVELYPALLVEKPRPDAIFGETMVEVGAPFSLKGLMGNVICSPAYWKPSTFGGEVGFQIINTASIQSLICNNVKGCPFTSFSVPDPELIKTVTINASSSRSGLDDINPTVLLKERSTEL

Assay [2] concerns the target T2, Prostaglandin G/H synthase 1 (Homo sapiens, UniProt P23219). Description: Concentration (in uM) to inhibit 50% of Prostaglandin G/H synthase 1 (COX-1) and is expressed in IC50. The procedure, abridged: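 Human platelet microsomal fraction as enzyme, stored at -70 °C. Run 5 min at 37 °C, started by enzyme, stopped with HCl. PGF2α read by EIA, duplicates. IC50 taken from the percent-inhibition versus concentration curve.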

A further assay has as its system Rattus norvegicus. Description: Carrageenan paw edema index (CPE index) as ratio of the reduction in paw volume relative to tebufelone at a po (peroral) dose of 50 mg/kg. The format is functional.
Assay [3] concerns the target T2, Prostaglandin G/H synthase 1. Description: Tested for selectivity for inhibition of human platelet derived COX-1 and recombinant human COX-2. The procedure, abridged: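 COX-1 was microsomes from human platelet concentrate and COX-2 was a sonicated lysate of Sf9 cells infected with baculovirus carrying human COX-2 cDNA. Each enzyme was added to AA (33 µM) and SnCl2 (0.5 mg/mL) in 50 mM Tris-HCl pH 7.5 and run 5 min at 37 °C, then stopped with HCl. PGF2α was measured by EIA, in duplicate. The value is IC50 COX-1/IC50 COX-2.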

Assay [4] deals with Mus musculus. Description: % reduction in phenylquinone-induced abdominal constriction (PAC) at po (peroral) dose of 70 mg/kg in mice. The format is functional, Abdomen.
The test system of assay [5] is Mus musculus. Description: Compound was tested for % reduction in phenylquinone-induced abdominal constriction (PAC) at po (peroral) dose of 70 mg/kg in mice. The format is functional. The settings on record: Abdomen.
For assay [6], the target named is Arachidonate 5-lipoxygenase (Rattus norvegicus). Description: The compound was tested for the concentration (in uM) to inhibit 50% of 5-Lipoxygenase (5-LOX) and is expressed in IC50.
The species entered for assay [7] is Mus musculus. Description: The compound was tested for the concentration to inhibit 50% of phenylquinone-induced abdominal constriction (PAC). The format is functional. Particulars: Abdomen.

A word on the IC50: it is the point on the concentration scale where inhibition reaches its midpoint. A higher IC50 goes with weaker potency in that assay. As a reminder, the ED50 is the midpoint of the dose-response relation. The low end stands for greater potency, the high end for weaker potency.

T2 sequence (P23219 whole entry): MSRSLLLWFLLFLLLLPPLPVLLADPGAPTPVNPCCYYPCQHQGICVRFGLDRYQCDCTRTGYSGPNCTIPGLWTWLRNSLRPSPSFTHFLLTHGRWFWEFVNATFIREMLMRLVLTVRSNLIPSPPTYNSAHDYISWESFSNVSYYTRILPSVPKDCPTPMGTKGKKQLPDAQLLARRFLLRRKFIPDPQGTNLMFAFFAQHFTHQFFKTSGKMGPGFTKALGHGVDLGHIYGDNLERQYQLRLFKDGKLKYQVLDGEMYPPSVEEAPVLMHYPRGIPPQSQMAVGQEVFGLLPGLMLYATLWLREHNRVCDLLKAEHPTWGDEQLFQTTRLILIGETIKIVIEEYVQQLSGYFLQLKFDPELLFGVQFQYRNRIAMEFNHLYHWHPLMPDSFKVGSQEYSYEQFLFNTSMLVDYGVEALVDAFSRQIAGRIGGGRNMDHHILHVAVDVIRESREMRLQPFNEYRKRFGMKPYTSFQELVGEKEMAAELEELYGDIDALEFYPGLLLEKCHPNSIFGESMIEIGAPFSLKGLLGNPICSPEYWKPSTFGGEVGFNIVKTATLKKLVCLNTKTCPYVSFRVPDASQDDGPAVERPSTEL

Consider `CCCCC(=O)c1cc(C(C)(C)C)c2c(c1)C(C)(C)CO2`, for which the IC50 in assay [1] is 0.04 µM; in assay [2] it was 2 µM.
With `CN(CC(=O)c1cc(C(C)(C)C)c2c(c1)C(C)(C)CO2)CC1CC1`, the 50% inhibitory concentration (IC50) in assay [1] worked out at 2.5 µM; in assay [2] it was 30 µM. The CPE index in the assay on Rattus norvegicus amounted to 0.38.
As for `CC(C)(C)c1cc(C(=O)CS(=O)(=O)CC2CC2)cc2c1OCC2(C)C`, the concentration for half-maximal inhibition (IC50) is 2 µM in assay [1] and 5 µM in assay [2]. The CPE index in the assay on Rattus norvegicus stood at 0. In addition, in assay [3], the Selectivity is 2.5.
Consider `CC(C)(C)c1cc(C(=O)C2CCCCC2)cc2c1OCC2(C)C`, for which, in the assay on Rattus norvegicus, the CPE index is reported as 0.36.
Consider `CC(C)(C)c1cc(C(=O)CCCC2CC2)cc2c1OCC2(C)C`, for which the 50% inhibitory concentration (IC50) in assay [1] was 0.22 µM; in assay [2], 7 µM.
Take `CC(=O)OCC(=O)c1cc(C(C)(C)C)c2c(c1)C(C)(C)CO2`: the CPE index in the assay on Rattus norvegicus stood at 0.21.
In the assay on Mus musculus [4], `CC(C)(C)c1cc(C(=O)CSCC2CC2)cc2c1OCC2(C)C` showed a Reduction of 54%. The IC50 in assay [1] was 0.4 µM; in assay [2], 0.65 µM. For the same molecule, in the assay on Rattus norvegicus, the CPE index was determined as 0.62. Further, the Selectivity in assay [3] was 1.6.
For `CCCCCC(=O)c1cc(C(C)(C)C)c2c(c1)C(C)(C)CO2`, the IC50 was 0.09 µM in assay [1] and > 10 µM in assay [2]. Also, in the assay on Rattus norvegicus, the CPE index came to 0.4. The Selectivity in assay [3] was > 111.
Turning to `CSCCC(=O)c1cc(C(C)(C)C)c2c(c1)C(C)(C)CO2`, the CPE index in the assay with Rattus norvegicus is reported as 0.7.
Take `CC(C)(C)c1cc(C(=O)/C=C/CC2CC2)cc2c1OCC2(C)C`: the IC50 in assay [1] was determined as 0.25 µM; in assay [2] it was 0.8 µM. Besides, the CPE index in the assay on Rattus norvegicus amounted to 0.18.
In turn, `CSCC(=O)c1cc(C(C)(C)C)c2c(c1)C(C)(C)CO2` yielded a Reduction in the assay with Mus musculus [4] of 35%. Further, in the assay on Rattus norvegicus, the CPE index worked out at 1.77.
As to `C#CCCCC(=O)c1cc(C(C)(C)C)c(O)c(C(C)(C)C)c1` [TEBUFELONE], the half-maximal inhibitory concentration (IC50) amounted to 0.1 µM in assay [1] and 0.25 µM in assay [2].
Turning to `CC(C)(C)c1cc(C(=O)CCC2CC2)cc2c1OCC2(C)C`, the Reduction with Mus musculus [4] came to 58%. In the assay on Rattus norvegicus, the CPE index came to 0.18.
The molecule `CC(C)(Cl)CC(=O)c1cc(C(C)(C)C)c2c(c1)C(C)(C)CO2` displayed a median effective dose (ED50) in the assay with Mus musculus [5] of 16 mg/kg. The values for the IC50 in assay [1], in assay [2] and in assay [6] were 0.1 µM, 1 µM and 8 µM, respectively. For the same molecule, the CPE index in the assay on Rattus norvegicus came out at 1.2.
For `CC(C)(C)c1cc(C(=O)C[S+]([O-])CC2CC2)cc2c1OCC2(C)C` (centres undefined), the half-maximal inhibitory concentration (IC50) in assay [1] was found to be 4 µM; in assay [2] it was 20 µM. Besides, in the assay with Rattus norvegicus, the CPE index came to 0.04. For the same molecule, in assay [3], the Selectivity was 5.
For the molecule `CN(C)CCC(=O)c1cc(C(C)(C)C)c2c(c1)C(C)(C)CO2`, the CPE index in the assay on Rattus norvegicus came to 0.32.
For `CC(O)c1cc(C(C)(C)C)c2c(c1)C(C)(C)CO2` (centres undefined), in the assay with Rattus norvegicus, the CPE index turned out to be 0.
Take `CC(C)(C)c1cccc2c1OCC2(C)C`: the CPE index with Rattus norvegicus was determined as 0.31.
As for `C[S+]([O-])CC(=O)c1cc(C(C)(C)C)c2c(c1)C(C)(C)CO2` (centres undefined), the 50% effect level in the assay filed under Mus musculus [7] (ED50) was put at a dose of 20 mg/kg. Besides, the CPE index with Rattus norvegicus was determined as 1.01.
Consider `CC(C)=CC(=O)c1cc(C(C)(C)C)c2c(c1)C(C)(C)CO2`, for which the Reduction in the assay on Mus musculus [4] stood at 50%. Moreover, the CPE index with Rattus norvegicus came out at 1.22.
In the case of `CCC(=O)c1cc(C(C)(C)C)c2c(c1)C(C)(C)CO2`, the 50% effective dose (ED50) in the assay listed under Mus musculus [7] amounted to 20 mg/kg. Further, the CPE index in the assay with Rattus norvegicus was 1.14.
Molecule `CCCC(=O)c1cc(C(C)(C)C)c2c(c1)C(C)(C)CO2` registered a Reduction in the assay with Mus musculus [4] of 85%. In addition, the IC50 in assay [1] and in assay [2] was 0.095 µM throughout.
`CC(C)(C)c1cc(C(=O)c2ccccc2)cc2c1OCC2(C)C` showed a Reduction in the assay on Mus musculus [4] of 34%. The values for the half-maximal inhibitory concentration (IC50) in assay [1] and in assay [2] were 0.007 µM and 0.15 µM, respectively.
In the case of `CC(C)CCCC(=O)c1cc(C(C)(C)C)c2c(c1)C(C)(C)CO2`, the results for the half-inhibitory concentration (IC50) in assay [1], in assay [2] and in assay [6] were 4.5 µM, 15 µM and 15 µM, respectively. The CPE index with Rattus norvegicus stood at 0.36. Further, the Selectivity in assay [3] was 3.3.
On to `CC(C)(C)C(=O)c1cc(C(C)(C)C)c2c(c1)C(C)(C)CO2`, for which the CPE index with Rattus norvegicus stood at 0.3.
Regarding `CC(=O)c1cc(C(C)(C)C)c2c(c1)C(C)(C)CO2`, the Reduction in the assay on Mus musculus [4] is listed as 78%. Also, in the assay with Rattus norvegicus, the CPE index stood at 0.92.
In the case of `CC(C)C(=O)c1cc(C(C)(C)C)c2c(c1)C(C)(C)CO2`, the ED50 in the assay filed under Mus musculus [7] came to 22 mg/kg. Also, the CPE index in the assay on Rattus norvegicus was 1.25.
Consider `CC(C)(C)c1cc(C(=O)C2CC2)cc2c1OCC2(C)C`, for which, in the assay on Mus musculus [4], the Reduction is reported as 85%. Besides, in the assay with Rattus norvegicus, the CPE index came out at 0.67.
In the case of `CC(C)(C)c1cc(C(=O)c2ccc(F)cc2)cc2c1OCC2(C)C`, the CPE index with Rattus norvegicus came to 0.52.
`CC(=O)SCC(=O)c1cc(C(C)(C)C)c2c(c1)C(C)(C)CO2`: the Reduction in the assay on Mus musculus [4] stood at 64%. Moreover, the CPE index in the assay on Rattus norvegicus was found to be 0.95.
Regarding `COCCOCC(=O)c1cc(C(C)(C)C)c2c(c1)C(C)(C)CO2`, in the assay on Rattus norvegicus, the CPE index is 0.52.
`CC(C)(C)c1cc(C(=O)C2CCCC2)cc2c1OCC2(C)C` returned a Reduction with Mus musculus [4] of 56%. Besides, the CPE index in the assay on Rattus norvegicus was determined as 0.65.
Consider `CC(C)(C)c1cc(C(=O)CS(C)(=O)=O)cc2c1OCC2(C)C`, for which the CPE index with Rattus norvegicus came to 0.
Take `C#CCCCC(=O)c1cc(C(C)(C)C)c2c(c1)C(C)(C)CO2`: the values for the IC50 in assay [1] and in assay [2] were 0.015 µM and 0.06 µM, respectively.
Turning to `CC(C)(C)c1cc(C(=O)c2ccccc2Cl)cc2c1OCC2(C)C`, the CPE index with Rattus norvegicus worked out at 0.
Same read-out and setting: in the case of `CC(C)(C)c1cc(C(=O)CC2CC2)cc2c1OCC2(C)C` it was 1.06.

Values taken from ChEMBL document CHEMBL1131314, “New cyclooxygenase-2/5-lipoxygenase inhibitors. 1. 7-tert-buty1-2,3-dihydro-3,3-dimethylbenzofuran derivatives as gastrointestinal safe antiinflammatory and analgesic agents: discovery and variation of the 5-keto substituent” (J Med Chem, 1998).
